Reference: ChEMBL document CHEMBL1128216, “Rational design and synthesis of small molecule, non-oligosaccharide selectin inhibitors: (alpha-D-mannopyranosyloxy)biphenyl-substituted carboxylic acids” (J Med Chem, 1995)
Each block holds one compound with its values, some of them ahead of it.

Legend:
[1] = biological target: T1, L-selectin (Mus musculus) (UniProt P18337); experiment: In vitro inhibitory activity against sialyl Lewis X expressing HL60 cell binding to Selectin L at 6 mM concentration; format: cell-based; details: HL-60
T1 sequence (whole entry): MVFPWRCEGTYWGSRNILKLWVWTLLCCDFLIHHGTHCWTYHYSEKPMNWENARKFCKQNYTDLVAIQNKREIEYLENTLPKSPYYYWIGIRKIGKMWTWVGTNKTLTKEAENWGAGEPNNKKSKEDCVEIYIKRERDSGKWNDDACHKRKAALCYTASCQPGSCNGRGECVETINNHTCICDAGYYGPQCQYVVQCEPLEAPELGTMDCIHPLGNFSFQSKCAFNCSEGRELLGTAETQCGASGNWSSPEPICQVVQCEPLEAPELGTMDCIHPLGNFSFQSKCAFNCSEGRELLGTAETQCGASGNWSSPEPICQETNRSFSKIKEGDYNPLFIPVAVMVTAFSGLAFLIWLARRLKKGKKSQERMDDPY

E-selectin = biological target: T2, E-selectin (Homo sapiens, UniProt P16581); experiment: In vitro inhibition of HL60 (human leukemia) cell binding to human recombinant e-selectin.; format: cell-based, HL-60
T2 sequence (P16581 whole entry): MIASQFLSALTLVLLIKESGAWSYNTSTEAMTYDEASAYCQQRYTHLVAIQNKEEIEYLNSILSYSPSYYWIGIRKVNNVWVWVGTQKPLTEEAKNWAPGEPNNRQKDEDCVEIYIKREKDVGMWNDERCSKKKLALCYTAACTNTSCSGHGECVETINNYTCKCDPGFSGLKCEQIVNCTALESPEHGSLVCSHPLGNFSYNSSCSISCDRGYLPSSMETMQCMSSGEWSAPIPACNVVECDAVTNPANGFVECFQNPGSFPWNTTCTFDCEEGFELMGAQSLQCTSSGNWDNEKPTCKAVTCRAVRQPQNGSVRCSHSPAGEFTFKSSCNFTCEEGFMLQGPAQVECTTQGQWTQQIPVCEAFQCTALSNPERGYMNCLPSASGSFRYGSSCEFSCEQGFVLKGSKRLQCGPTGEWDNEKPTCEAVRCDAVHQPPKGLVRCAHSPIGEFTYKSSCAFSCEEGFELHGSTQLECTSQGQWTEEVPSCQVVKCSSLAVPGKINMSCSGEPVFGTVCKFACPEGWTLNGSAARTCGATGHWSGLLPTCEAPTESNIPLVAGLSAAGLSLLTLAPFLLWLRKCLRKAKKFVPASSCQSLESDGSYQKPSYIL
In short: (§1)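 Human E-selectin (lectin, EGF and two complement repeats) fused to mouse IgG was captured on anti-mouse IgG magnetic beads overnight at 4 °C. Wells were pre-blocked with 3% BSA/PBS. Compound in PBS was mixed with calcein-labelled HL60 cells (10⁷/mL, RPMI 1640 + 10% FCS) and beads (4 × 10⁶/mL) for 10 min at room temperature. Unbound cells were removed magnetically with two PBS washes, and bound cells were lysed in 1% NP40.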

[2] = biological target: T3, P-selectin (Homo sapiens) (UniProt P16109); experiment: In vitro inhibitory activity against sialyl Lewis X expressing HL60 cell binding Selectin P at 24 mM concentration; format: cell-based; details: HL-60
T3 sequence (whole entry): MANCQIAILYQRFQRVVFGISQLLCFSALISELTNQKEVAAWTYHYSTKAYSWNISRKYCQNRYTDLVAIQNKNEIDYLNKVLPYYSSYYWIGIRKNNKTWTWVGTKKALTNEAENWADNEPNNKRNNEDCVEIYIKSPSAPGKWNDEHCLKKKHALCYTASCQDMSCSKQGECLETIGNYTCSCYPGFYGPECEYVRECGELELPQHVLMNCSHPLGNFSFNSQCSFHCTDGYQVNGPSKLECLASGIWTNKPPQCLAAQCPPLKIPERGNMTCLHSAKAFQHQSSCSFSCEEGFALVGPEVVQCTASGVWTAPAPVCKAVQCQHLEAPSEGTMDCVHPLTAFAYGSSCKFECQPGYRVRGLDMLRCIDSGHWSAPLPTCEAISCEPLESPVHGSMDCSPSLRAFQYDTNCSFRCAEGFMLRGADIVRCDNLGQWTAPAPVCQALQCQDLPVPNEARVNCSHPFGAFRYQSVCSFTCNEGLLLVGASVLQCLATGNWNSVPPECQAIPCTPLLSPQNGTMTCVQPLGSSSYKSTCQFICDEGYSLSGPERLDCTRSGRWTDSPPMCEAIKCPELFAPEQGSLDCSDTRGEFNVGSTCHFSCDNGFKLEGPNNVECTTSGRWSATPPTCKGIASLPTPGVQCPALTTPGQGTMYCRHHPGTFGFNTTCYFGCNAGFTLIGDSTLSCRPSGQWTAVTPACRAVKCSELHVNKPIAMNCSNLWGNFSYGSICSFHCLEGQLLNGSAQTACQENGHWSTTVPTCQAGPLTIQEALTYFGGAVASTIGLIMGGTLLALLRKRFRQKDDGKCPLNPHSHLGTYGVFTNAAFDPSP

[3] = biological target: T3, P-selectin (Homo sapiens); experiment: In vitro inhibitory activity against sialyl Lewis X expressing HL60 cell binding Selectin P at 27 mM concentration; format: cell-based; details: HL-60
[4] = biological target: T4, E-selectin (Homo sapiens) (UniProt P16581); experiment: In vitro inhibitory activity against sialyl Lewis X expressing HL60 cell binding to recombinant human E-selectin at 32 mM concentration; format: cell-based; details: HL-60; in short: as §1
T4 sequence (whole entry): T2 sequence (P16581 whole entry)

[5] = biological target: T1, L-selectin (Mus musculus); experiment: In vitro inhibitory activity against sialyl Lewis X expressing HL60 cell binding Selectin L at 5 mM concentration; format: cell-based; details: HL-60
[6] = biological target: T3, P-selectin (Homo sapiens); experiment: In vitro inhibitory activity against sialyl Lewis X expressing HL60 cell binding Selectin P at 20 mM concentration; format: cell-based; details: HL-60
P-selectin = biological target: T5, P-selectin (Homo sapiens, UniProt P16109); experiment: In vitro inhibitory activity against sialyl Lewis X expressing HL60 cell binding Selectin P; format: cell-based, HL-60
T5 sequence (P16109 whole entry): T3 sequence (whole entry)

[7] = biological target: T4, E-selectin (Homo sapiens); experiment: In vitro inhibitory activity against sialyl Lewis X expressing HL60 cell binding to recombinant human E-selectin at 17 mM concentration; format: cell-based; details: HL-60; in short: as §1
[8] = biological target: T4, E-selectin (Homo sapiens); experiment: In vitro inhibitory activity against sialyl Lewis X expressing HL60 cell binding to recombinant human E-selectin at 27 mM concentration; format: cell-based; details: HL-60; in short: as §1

inhibition [1]: 30%
IC50 (E-selectin): 9.5 mM
inhibition [2]: 0%
SMILES: O=C(O)COCc1cccc(-c2ccccc2O[C@H]2O[C@H](CO)[C@@H](O)[C@@H](O)[C@@H]2O)c1

inhibition [1]: 15%
inhibition [3]: 0%
IC50 (E-selectin): 16 mM
SMILES: O=C(O)c1cccc(-c2ccccc2O[C@H]2O[C@H](CO)[C@@H](O)[C@@H](O)[C@@H]2O)c1

inhibition [4]: 0%
inhibition [5]: 0%
inhibition [6]: 40%
SMILES: O=C(O)C[C@@H](NC(=O)c1cccc(-c2ccccc2O[C@H]2O[C@H](CO)[C@@H](O)[C@@H](O)[C@@H]2O)c1)C(=O)O

inhibition [1]: 0%
IC50 (P-selectin): 17 mM
inhibition [7]: 70%
SMILES: O=C(O)C(Oc1cccc(-c2ccccc2O[C@H]2O[C@H](CO)[C@@H](O)[C@@H](O)[C@@H]2O)c1)c1ccccc1 (stereo partly drawn)

inhibition [8]: 33%
SMILES: NCCCC[C@H](NC(=O)c1ccc(-c2ccccc2O[C@H]2O[C@H](CO)[C@@H](O)[C@@H](O)[C@@H]2O)cc1)C(=O)O
